# From ChEMBL document CHEMBL3779810, “Potent, Selective, and Orally Bioavailable Inhibitors of VPS34 Provide Chemical Tools to Modulate Autophagy in Vivo” (ACS Med Chem Lett, 2016)
# The source made the active and inactive calls. The calls are words filed in the database; no cut-off is given here.
# Experiments:
# [1] = target: T1, Phosphatidylinositol 4,5-bisphosphate 3-kinase catalytic subunit delta isoform (Homo sapiens, UniProt O00329); assay: Inhibition of PI3Kdelta (unknown origin)
# T1 sequence (O00329 whole entry): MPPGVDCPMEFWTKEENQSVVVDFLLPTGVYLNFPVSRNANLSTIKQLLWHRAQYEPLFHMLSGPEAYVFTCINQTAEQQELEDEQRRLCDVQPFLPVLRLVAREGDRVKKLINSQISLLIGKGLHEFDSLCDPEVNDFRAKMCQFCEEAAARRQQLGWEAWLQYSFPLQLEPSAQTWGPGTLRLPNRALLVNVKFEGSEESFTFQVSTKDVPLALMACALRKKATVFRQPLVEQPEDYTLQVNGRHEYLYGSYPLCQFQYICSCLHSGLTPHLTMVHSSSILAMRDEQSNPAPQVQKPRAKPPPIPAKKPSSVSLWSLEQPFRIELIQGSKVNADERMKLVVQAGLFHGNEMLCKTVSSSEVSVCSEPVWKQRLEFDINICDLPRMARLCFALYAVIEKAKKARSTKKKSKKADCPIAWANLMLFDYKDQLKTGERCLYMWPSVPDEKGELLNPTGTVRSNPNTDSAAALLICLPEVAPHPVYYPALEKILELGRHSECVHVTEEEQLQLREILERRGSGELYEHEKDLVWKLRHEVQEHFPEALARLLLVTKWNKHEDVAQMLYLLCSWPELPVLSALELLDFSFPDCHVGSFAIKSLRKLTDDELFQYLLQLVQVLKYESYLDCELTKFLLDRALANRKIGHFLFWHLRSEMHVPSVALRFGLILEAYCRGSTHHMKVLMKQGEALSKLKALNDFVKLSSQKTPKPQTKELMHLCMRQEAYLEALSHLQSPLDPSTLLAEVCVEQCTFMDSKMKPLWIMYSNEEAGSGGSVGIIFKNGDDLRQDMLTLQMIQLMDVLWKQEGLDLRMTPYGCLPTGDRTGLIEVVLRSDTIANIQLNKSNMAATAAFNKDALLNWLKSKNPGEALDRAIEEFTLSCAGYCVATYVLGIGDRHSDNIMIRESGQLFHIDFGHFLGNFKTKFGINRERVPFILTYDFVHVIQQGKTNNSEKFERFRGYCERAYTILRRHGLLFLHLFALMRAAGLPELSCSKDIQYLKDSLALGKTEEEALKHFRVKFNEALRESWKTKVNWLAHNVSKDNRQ
# [2] = target: T2, Phosphatidylinositol 3-kinase catalytic subunit type 3 (Homo sapiens, UniProt Q8NEB9); assay: Inhibition of VPS34 in human U2OS cells incubated for 2 hrs by GFP-FYVE reporter gene assay; format: cell-based
# T2 sequence (Q8NEB9 whole entry): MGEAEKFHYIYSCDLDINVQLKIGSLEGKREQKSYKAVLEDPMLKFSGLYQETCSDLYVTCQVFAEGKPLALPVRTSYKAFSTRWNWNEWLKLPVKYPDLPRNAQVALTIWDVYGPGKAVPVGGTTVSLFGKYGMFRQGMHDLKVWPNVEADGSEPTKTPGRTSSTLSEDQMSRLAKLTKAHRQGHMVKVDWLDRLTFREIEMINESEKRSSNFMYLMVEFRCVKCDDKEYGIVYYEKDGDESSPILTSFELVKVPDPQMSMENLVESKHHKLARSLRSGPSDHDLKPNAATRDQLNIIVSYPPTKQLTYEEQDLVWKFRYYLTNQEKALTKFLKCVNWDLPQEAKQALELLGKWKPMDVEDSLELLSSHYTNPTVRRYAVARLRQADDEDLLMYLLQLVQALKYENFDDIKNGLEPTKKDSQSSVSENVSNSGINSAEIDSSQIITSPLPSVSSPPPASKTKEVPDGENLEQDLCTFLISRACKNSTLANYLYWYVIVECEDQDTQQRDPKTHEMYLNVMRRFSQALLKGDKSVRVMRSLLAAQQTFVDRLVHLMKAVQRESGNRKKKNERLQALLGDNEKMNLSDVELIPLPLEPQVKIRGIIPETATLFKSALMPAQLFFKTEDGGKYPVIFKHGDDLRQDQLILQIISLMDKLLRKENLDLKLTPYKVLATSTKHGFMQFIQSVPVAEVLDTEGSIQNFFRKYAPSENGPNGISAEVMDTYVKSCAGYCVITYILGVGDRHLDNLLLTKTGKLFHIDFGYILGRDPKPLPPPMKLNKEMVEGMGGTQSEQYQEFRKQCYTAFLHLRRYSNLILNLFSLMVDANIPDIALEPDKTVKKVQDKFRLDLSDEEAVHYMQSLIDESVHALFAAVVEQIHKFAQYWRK
# [3] = Intrinsic clearance in mouse liver microsomes by LC-MS/MS analysis; format: ADME; details: read-out: CLH
# [4] = target: T2, Phosphatidylinositol 3-kinase catalytic subunit type 3; assay: Inhibition of recombinant human VPS34 using L-alpha-phosphatidylinositol as substrate incubated for 10 mins by luminescence based ATP detection assay
# Outline: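 VPS34 biochemical IC50 was measured with a luminescence-based ATP detection read-out.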
# [5] = target: T2, Phosphatidylinositol 3-kinase catalytic subunit type 3; assay: Inhibition of VPS34 in human DLD1 cells assessed as prevention of NCOA4 protein degradation at 1 to 10 uM incubated for 24 hrs by Western blot analysis; format: cell-based; details: DLD-1
# Homo sapiens [6] = organism: Homo sapiens; assay: Selectivity ratio of IC50 for PI3Kgamma (unknown origin) to recombinant human VPS34
# Homo sapiens [7] = organism: Homo sapiens; assay: Selectivity ratio of IC50 for PI3Kbeta (unknown origin) to recombinant human VPS34
# Homo sapiens [8] = organism: Homo sapiens; assay: Selectivity ratio of IC50 for PI3Kalpha (unknown origin) to recombinant human VPS34
# [9] = AUC (0 to infinity) in C57BL/6 mouse at 10 mg/kg, po; format: ADME, organism-based; set-up: dose 10 mg/kg, route oral, time infinity; details: in vivo
# Outline: (§1)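 Pharmacokinetics in C57BL/6 mice after a single dose, either intravenous at 2 mg/kg or oral at 10 mg/kg. Mean parameters reported: AUCinf, CL, Vdss, t1/2, Tmax, Cmax and F. Clearance was also expressed as a percentage of hepatic blood flow.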
# [10] = Cmax in C57BL/6 mouse at 10 mg/kg, po; format: ADME, organism-based; set-up: dose 10 mg/kg, route oral; details: in vivo; outline: as §1
# [11] = Volume of distribution at steady state in C57BL/6 mouse at 2 mg/kg, iv; format: ADME, organism-based; details: in vivo, read-out: Vdss; outline: as §1
# Homo sapiens [12] = organism: Homo sapiens; assay: Selectivity ratio of IC50 for TAK1 (unknown origin) to recombinant human VPS34
# [13] = Half life in C57BL/6 mouse at 2 mg/kg, iv; format: ADME, organism-based; details: in vivo; outline: as §1
# RKO = assay: Antitumor activity against human RKO cells xenografted in athymic nude mouse assessed as reduction in tumor volume at 50 mg/kg, po bid for 7 days; format: functional, organism-based
# [14] = AUC (0 to infinity) in C57BL/6 mouse at 2 mg/kg, iv; format: ADME, organism-based; set-up: dose 2 mg/kg, route intravenous, time infinity; details: in vivo; outline: as §1
# [15] = target: T2, Phosphatidylinositol 3-kinase catalytic subunit type 3; assay: Inhibition of VPS34 in human DLD1 cells assessed as prevention of NBR1 protein degradation at 1 to 10 uM incubated for 24 hrs by Western blot analysis; format: cell-based; details: DLD-1
# [16] = target: T2, Phosphatidylinositol 3-kinase catalytic subunit type 3; assay: Inhibition of VPS34 in human DLD1 cells assessed as increase in LC3-1 protein expression at 1 to 10 uM incubated for 24 hrs by Western blot analysis; format: cell-based; details: DLD-1
# Mus musculus [17] = assay: Systemic clearance in C57BL/6 mouse at 10 mg/kg, po relative to hepatic blood flow; format: ADME, organism-based, Liver; details: in vivo; outline: as §1
# [18] = target: T2, Phosphatidylinositol 3-kinase catalytic subunit type 3; assay: Inhibition of VPS34 in human DLD1 cells assessed as prevention of FTH1 protein degradation at 1 to 10 uM incubated for 24 hrs by Western blot analysis; format: cell-based; details: DLD-1
# [19] = Clearance in C57BL/6 mouse at 2 mg/kg, iv; format: ADME, organism-based; details: in vivo; outline: as §1
# Mus musculus [20] = assay: Inhibition of autophagy in athymic nude mouse xenografted with human RKO cells assessed as accumulation of LC3-2 protein at 50 mg/kg, po bid for 7 days by SDS-PAGE analysis; format: functional, organism-based; details: TDE = time-dependent effect
# Outline: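 Nude mice bearing RKO colon cancer tumors were dosed orally at 50 mg/kg twice daily (BID) for 7 days. LC3-II in tumor samples was followed over time by immunoblot, one lane per individual mouse.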
# [21] = Systemic clearance in C57BL/6 mouse at 10 mg/kg, po; format: ADME, organism-based; details: in vivo; outline: as §1
# [22] = Tmax in C57BL/6 mouse at 10 mg/kg, po; format: ADME, organism-based; details: in vivo; outline: as §1
# [23] = target: T2, Phosphatidylinositol 3-kinase catalytic subunit type 3; assay: Inhibition of VPS34 in human DLD1 cells assessed as increase in LC3-2 protein expression at 1 to 10 uM incubated for 24 hrs by Western blot analysis; format: cell-based; details: DLD-1
# [24] = Oral bioavailability in C57BL/6 mouse at 10 mg/kg; format: ADME, organism-based; details: in vivo; outline: as §1
# Homo sapiens [25] = organism: Homo sapiens; assay: Selectivity ratio of IC50 for PI3Kdelta (unknown origin) to recombinant human VPS34
# [26] = target: T2, Phosphatidylinositol 3-kinase catalytic subunit type 3; assay: Inhibition of VPS34 in human DLD1 cells assessed as prevention of p62 degradation at 1 to 10 uM incubated for 24 hrs by Western blot analysis; format: cell-based; details: DLD-1
# [27] = target: T2, Phosphatidylinositol 3-kinase catalytic subunit type 3; assay: Inhibition of VPS34 in human DLD1 cells assessed as prevention of NDP52 protein degradation at 1 to 10 uM incubated for 24 hrs by Western blot analysis; format: cell-based; details: DLD-1
# [28] = target: Phosphatidylinositol 4,5-bisphosphate 3-kinase catalytic subunit gamma isoform (Homo sapiens, UniProt P48736); assay: Inhibition of PI3Kgamma (unknown origin)
# Chain of Phosphatidylinositol 4,5-bisphosphate 3-kinase catalytic subunit gamma isoform (P48736 whole entry, canonical isoform): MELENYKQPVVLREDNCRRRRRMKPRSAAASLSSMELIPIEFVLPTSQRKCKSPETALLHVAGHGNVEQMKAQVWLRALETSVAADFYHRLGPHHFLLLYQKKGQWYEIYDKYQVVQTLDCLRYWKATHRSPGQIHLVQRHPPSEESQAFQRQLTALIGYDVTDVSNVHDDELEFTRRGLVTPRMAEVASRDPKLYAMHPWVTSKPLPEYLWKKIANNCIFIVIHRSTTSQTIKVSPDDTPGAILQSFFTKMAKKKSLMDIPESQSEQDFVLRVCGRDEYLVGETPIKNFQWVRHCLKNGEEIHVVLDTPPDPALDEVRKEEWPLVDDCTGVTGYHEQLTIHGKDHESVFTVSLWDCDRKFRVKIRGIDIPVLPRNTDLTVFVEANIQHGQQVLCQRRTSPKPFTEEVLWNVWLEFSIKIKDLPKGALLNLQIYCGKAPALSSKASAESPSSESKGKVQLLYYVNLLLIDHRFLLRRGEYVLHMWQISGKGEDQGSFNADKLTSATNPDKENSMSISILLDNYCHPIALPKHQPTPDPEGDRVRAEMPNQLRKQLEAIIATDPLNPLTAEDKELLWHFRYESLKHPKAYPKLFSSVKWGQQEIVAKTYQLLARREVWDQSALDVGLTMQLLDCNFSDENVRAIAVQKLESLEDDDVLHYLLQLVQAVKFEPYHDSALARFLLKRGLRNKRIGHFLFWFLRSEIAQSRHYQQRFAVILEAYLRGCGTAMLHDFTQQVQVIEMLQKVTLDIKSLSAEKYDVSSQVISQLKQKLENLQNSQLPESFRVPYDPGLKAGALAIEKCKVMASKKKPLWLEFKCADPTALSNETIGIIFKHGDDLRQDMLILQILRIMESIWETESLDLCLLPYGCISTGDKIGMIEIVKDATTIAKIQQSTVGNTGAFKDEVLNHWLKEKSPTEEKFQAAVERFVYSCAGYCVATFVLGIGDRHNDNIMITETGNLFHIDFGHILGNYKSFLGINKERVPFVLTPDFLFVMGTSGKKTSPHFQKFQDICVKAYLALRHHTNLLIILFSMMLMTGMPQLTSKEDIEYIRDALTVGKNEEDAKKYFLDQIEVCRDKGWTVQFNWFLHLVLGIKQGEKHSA
# [29] = target: Phosphatidylinositol 4,5-bisphosphate 3-kinase catalytic subunit beta isoform (Homo sapiens, UniProt P42338); assay: Inhibition of PI3Kbeta (unknown origin)
# Chain of Phosphatidylinositol 4,5-bisphosphate 3-kinase catalytic subunit beta isoform (P42338 whole entry, canonical isoform): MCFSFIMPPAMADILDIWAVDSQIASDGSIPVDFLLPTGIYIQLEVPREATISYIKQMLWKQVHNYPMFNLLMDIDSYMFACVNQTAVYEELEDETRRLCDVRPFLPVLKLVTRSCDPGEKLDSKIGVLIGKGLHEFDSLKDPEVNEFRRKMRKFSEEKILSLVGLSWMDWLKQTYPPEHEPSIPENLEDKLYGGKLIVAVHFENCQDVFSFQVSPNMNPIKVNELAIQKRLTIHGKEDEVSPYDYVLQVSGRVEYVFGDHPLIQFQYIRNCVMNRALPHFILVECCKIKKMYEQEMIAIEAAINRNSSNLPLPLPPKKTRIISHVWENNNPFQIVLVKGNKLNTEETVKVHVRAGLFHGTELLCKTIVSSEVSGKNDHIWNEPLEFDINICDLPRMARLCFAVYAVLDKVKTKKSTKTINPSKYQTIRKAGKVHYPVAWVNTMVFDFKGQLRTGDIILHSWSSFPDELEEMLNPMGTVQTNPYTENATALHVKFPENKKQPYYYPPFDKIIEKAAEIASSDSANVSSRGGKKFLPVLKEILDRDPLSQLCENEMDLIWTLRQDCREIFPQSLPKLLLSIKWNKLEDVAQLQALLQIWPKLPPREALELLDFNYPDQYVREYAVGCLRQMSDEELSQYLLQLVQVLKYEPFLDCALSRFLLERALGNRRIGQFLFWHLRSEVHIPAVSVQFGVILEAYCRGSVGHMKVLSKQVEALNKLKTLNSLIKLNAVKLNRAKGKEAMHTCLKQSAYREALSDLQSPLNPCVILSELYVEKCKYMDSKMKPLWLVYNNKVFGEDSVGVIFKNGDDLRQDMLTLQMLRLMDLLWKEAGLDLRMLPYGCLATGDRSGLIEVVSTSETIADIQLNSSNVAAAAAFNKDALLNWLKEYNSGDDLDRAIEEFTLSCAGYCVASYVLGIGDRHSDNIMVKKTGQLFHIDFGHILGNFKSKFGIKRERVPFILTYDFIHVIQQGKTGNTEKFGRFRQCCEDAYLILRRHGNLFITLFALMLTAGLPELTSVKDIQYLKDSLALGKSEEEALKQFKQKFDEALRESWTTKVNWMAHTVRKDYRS
# [30] = target: Phosphatidylinositol 4-kinase beta (Homo sapiens, UniProt Q9UBF8); assay: Inhibition of PI4Kbeta (unknown origin)
# Chain of Phosphatidylinositol 4-kinase beta (Q9UBF8 whole entry, canonical isoform): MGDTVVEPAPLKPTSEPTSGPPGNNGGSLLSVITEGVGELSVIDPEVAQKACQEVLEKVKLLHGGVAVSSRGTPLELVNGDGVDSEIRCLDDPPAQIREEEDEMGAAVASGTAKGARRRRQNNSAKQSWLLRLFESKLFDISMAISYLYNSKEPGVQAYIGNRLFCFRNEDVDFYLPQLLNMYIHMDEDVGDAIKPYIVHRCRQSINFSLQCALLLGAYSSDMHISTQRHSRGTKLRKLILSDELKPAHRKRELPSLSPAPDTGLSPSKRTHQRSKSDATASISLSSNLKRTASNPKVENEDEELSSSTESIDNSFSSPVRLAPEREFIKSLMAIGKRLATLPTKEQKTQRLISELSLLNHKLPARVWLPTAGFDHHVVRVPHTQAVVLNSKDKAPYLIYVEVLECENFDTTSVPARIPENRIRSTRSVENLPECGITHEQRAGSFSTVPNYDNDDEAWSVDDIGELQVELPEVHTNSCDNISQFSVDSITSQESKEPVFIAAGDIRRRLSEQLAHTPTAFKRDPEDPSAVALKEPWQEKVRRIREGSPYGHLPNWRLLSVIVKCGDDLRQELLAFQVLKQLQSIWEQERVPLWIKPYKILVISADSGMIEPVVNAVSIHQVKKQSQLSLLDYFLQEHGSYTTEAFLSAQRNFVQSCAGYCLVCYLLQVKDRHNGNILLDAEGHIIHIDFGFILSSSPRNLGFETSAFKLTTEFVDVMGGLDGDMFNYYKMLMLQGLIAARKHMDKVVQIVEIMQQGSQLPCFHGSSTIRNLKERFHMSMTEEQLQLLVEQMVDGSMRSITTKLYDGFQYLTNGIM
# [31] = target: Phosphatidylinositol 4,5-bisphosphate 3-kinase catalytic subunit alpha isoform (Homo sapiens, UniProt P42336); assay: Inhibition of PI3Kalpha (unknown origin)
# Chain of Phosphatidylinositol 4,5-bisphosphate 3-kinase catalytic subunit alpha isoform (P42336 whole entry, canonical isoform): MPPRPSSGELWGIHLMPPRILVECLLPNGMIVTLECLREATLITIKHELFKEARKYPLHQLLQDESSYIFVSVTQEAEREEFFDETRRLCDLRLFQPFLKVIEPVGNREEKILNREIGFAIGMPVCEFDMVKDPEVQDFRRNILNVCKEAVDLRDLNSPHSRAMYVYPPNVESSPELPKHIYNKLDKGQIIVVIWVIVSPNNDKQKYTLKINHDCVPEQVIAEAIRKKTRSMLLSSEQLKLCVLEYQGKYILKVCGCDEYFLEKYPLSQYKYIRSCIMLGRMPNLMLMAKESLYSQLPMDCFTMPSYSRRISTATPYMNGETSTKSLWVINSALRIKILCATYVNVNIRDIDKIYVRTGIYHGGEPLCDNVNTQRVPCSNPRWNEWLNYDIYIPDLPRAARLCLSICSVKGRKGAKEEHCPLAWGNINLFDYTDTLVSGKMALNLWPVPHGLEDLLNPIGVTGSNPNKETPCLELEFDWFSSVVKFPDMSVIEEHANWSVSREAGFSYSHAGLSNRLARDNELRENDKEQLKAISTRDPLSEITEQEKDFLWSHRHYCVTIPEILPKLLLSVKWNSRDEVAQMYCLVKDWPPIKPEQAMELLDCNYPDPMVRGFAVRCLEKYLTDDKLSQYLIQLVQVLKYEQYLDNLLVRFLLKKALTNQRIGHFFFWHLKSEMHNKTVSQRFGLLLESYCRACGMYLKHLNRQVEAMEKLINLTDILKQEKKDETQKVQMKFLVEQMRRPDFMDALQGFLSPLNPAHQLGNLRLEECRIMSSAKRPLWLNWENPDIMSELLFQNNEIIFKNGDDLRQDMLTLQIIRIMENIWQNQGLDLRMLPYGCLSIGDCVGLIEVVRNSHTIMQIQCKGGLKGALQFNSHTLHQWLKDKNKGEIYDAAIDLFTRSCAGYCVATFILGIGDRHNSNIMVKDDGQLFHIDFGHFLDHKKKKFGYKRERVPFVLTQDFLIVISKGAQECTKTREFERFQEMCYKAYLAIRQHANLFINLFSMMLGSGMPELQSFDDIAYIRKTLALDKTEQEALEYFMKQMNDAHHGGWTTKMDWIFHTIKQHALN
smiles,measurement,setting,value
c1cc(Nc2nccc(-c3cncnc3CC3CC3)n2)ccn1,IC50,[1],> 9100 nM
same,IC50,[2],330 nM
same,CLint scaled,[3],69.9 mL/min/kg
same,IC50,[4],210 nM
CNc1ncc(-c2ccnc(Nc3ccccc3)n2)c(CC2CC2)n1,IC50,[4],290 nM
CC(C)(C)Nc1ncc(-c2ccnc(Nc3ccncc3)n2)c(CC2CC2)n1,IC50,[1],740 nM
same,CLint scaled,[3],85.5 mL/min/kg
c1cc(Nc2nccc(-c3cnc(NC4CCOCC4)nc3CC3CC3)n2)ccn1,IC50,[1],4200 nM
same,IC50,[2],270 nM
same,CLint scaled,[3],65.8 mL/min/kg
same,IC50,[4],240 nM
CC(C)(O)CNc1ncc(-c2ccnc(Nc3ccncc3)n2)c(CC2CC2)n1,inhibition,[5],Active
same,Ratio IC50,Homo sapiens [6],> 100
same,IC50,[1],820 nM
same,Ratio IC50,Homo sapiens [7],> 100
same,Ratio IC50,Homo sapiens [8],> 100
same,AUC(0-inf),[9],6.73 µM·h
same,Cmax,[10],2990 nM
same,IC50,[2],25 nM
same,Vd,[11],1.5 L/kg
same,Ratio IC50,Homo sapiens [12],10
same,half-life,[13],72 min
same,Activity,RKO,inactive
same,AUC(0-inf),[14],2.85 µM·h
same,inhibition,[15],Active
same,inhibition,[16],Active
same,CL,Mus musculus [17],33%
same,inhibition,[18],Active
same,CLint scaled,[3],63.2 mL/min/kg
same,clearance,[19],30 mL/min/kg
same,inhibition,Mus musculus [20],tde
same,CL/F,[21],30 mL/min/kg
same,Tmax,[22],42 min
same,inhibition,[23],Active
same,bioavailability,[24],47%
same,Ratio IC50,Homo sapiens [25],40
same,inhibition,[26],Active
same,inhibition,[27],Active
CNc1ncc(-c2ccnc(N[C@H]3CC[C@H](O)CC3)n2)c(CC2CC2)n1,IC50,[1],7000 nM
same,IC50,[28],8500 nM
same,IC50,[29],> 9100 nM
same,CLint scaled,[3],82.6 mL/min/kg
same,IC50,[30],3800 nM
same,IC50,[31],6200 nM
CNc1ncc(-c2ccnc(Nc3ccncc3)n2)c(CC2CC2)n1,IC50,[1],2900 nM
same,IC50,[2],14 nM
same,IC50,[28],1900 nM
same,IC50,[29],> 9100 nM
same,CLint scaled,[3],86.7 mL/min/kg
same,IC50,[31],6800 nM
COc1ncc(-c2ccnc(Nc3ccncc3)n2)c(CC2CC2)n1,IC50,[1],8500 nM
same,CLint scaled,[3],84.7 mL/min/kg
